From PubChem BioAssay
p-CIP stab down: p/CIP-EGFP fusion destabilizers, primary screen, fluorescence, F442A cells; 16 h; actives 0.01% (n = 290,000); Q05BA5; decrease of EGFP signal, % at 10 µM; AID 1984, 2009;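 active = EGFP signal decrease of at least 30% at 10 µM or well 3 SD below plate mean, unless failing retest; inactive = the rest, including hits failing retest or dose response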
UBC13 inh: UBC13 polyubiquitin chain formation inhibitors, primary screen, biochemical, TR-FRET, uHTS; actives 0.47% (n = 330,000); inhibition, % at 20 µM; in the data active = inhibition above about 45%, passing the limit was not always enough; inconclusive = no clear call, values can overlap the other calls
Target sequence (P61088 whole entry, looked up): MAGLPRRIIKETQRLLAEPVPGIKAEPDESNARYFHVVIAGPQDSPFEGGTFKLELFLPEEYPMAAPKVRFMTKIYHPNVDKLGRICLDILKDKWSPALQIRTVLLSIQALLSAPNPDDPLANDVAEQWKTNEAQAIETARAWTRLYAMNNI
T cruzi inh: inhibitors of intracellular T. cruzi growth, primary screen, luminescence, NIH3T3 host cells; T. cruzi beta-gal in NIH3T3, 90 h; inhibition, % (concentration not given with the values); actives 1.4% (n = 300,000); AID 1885, 2009;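 active = mean inhibition across valid replicates above about 55%, limit read from the data; inconclusive = mean below that limit but half or more replicates reach it; inactive = mean below it, under half of replicates reach it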;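 also: signal also drops with host cell toxicity which is not excluded here; higher percent means less beta-gal luminescence so fewer parasites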
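System: Mouse NIH/3T3 fibroblasts infected with β-gal-expressing T. cruzi Tulahuen C4 | Quantity: NIH/3T3 cells, 5,000 per well | Reagent: 5000 reporter trypomastigotes per well | Dosing: Compound pinned at 50 nL/well, DMSO | Schedule: 3 h host attachment, then at least 90 h co-culture | Detection: GalScreen luminescence, 60 min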
PP1 inh: PP1-alpha phosphatase inhibitors, primary screen, counter-screen for PP5 inhibitor project, biochemical, fluorescence, OMFP substrate, single point; purified PP1alpha; inhibition, % at 6.7 µM; actives 0.9% (n = 320,000); Serine/threonine-protein phosphatase PP1-alpha catalytic subunit (Homo sapiens), P62136;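 active = inhibition above the mean inhibition of all tested compounds plus 3 SD, computed separately for each screening campaign, cut at about 15% in these data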
Target sequence (P62136 whole entry, looked up): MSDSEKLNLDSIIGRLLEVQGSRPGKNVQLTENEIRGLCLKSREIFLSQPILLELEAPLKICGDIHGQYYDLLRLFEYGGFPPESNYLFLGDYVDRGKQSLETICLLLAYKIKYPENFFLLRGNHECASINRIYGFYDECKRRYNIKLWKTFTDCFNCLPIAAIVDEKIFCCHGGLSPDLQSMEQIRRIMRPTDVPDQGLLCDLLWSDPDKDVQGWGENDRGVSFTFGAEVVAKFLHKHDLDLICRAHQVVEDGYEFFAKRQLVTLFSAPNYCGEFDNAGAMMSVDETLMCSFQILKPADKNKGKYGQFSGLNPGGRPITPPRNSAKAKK
AI-2 QS modul: Vibrio harveyi AI-2 quorum sensing modulators, primary screen, JMH597 strain, luminescence/OD600 ratio; Vibrio harveyi JMH597 AI-2 luminescence/OD600 ratio, 9 h; hits give low values; strain lacks LuxN and CqsS sensors; 0 = neutral-control median; activity change, % at 7.5 µM; actives 0.4% (n = 300,000); AID 2094, 2009; in the data active = activity change below about -75%, passing the limit was not always enough; inconclusive = no clear call, values can overlap the other calls;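 also: luminescence divided by OD600 gain over 9 h not by final OD600 alone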
Numbers stand for hits; n = inactive; u = inconclusive; x = no result shown. Most compounds without a hit are left out; they make up all but 2.8% or so of the library.

SMILES	p-CIP stab down	UBC13 inh	T cruzi inh	PP1 inh	AI-2 QS modul
CCOC(=O)c1sc(NC(=O)Nc2ccccc2Cl)cc1C	n	n	65	n	n
COC(=O)COc1ccc(/C=C2\SC(=O)N(CC(=O)Nc3ccccc3F)C2=O)cc1	n	n	n	n	n
C[C@@H]1C(NC(=O)c2ccccc2)CC2CC1C2(C)C (stereo partly specified)	n	n	n	n	n
CCN(CC)S(=O)(=O)c1ccc2c(c1)c(=O)c(C(=O)NCCN(C)CCc1ccccc1)cn2C	n	n	56	n	n
CC(NC(=O)COC(=O)c1cccnc1Cl)C12CC3CC(CC(C3)C1)C2 (stereo unspecified)	x	n	x	x	x
CCCc1cc(=O)oc2c3c(c4c(c12)OC(C)(C)C=C4)OC(C)C(C)C3O (stereo unspecified)	n	n	55	n	n
Cn1cc(Cl)c(C(=O)Nc2cnn(Cc3ccc(F)cc3)c2)n1	n	n	n	n	-80.9
O=C1C(Nc2ccc(O)cc2)=C/C(=N/S(=O)(=O)c2cccs2)c2ccccc21	x	x	58	x	n
CC(C)C[C@@H](CSc1ccc(Br)cc1)N1CCN(CC(C)C)CCC1=O	n	n	n	n	n
O=C(Cn1cc(C(=O)c2ccco2)c2ccccc21)NC1CCCC1	n	n	n	n	n
CC1=C(C(=O)Nc2ccc([N+](=O)[O-])cc2)C(c2cccc(C(F)(F)F)c2)NC(=S)N1c1ccccc1 (stereo unspecified)	n	n	57	n	n
O=C(c1cccc(Cl)c1)N1CCN(Cc2ccncc2)CC1	28.8	x	x	x	x
COc1ccc(C2NC(=S)N(c3ccccc3)C(C)=C2C(=O)Nc2ccccc2)cc1 (stereo unspecified)	n	n	n	n	n
Fc1ccc(OCCCCCn2ccnc2)cc1	n	n	55	n	n
CC(NC(=O)Cn1nc(C(=O)O)c2ccccc2c1=O)C12CC3CC(CC(C3)C1)C2 (stereo unspecified)	n	n	n	n	n
CCCc1c2c(cc3c(=O)cc(C(=O)OCC)oc13)CCCC2	n	n	n	n	n
Cc1ccccc1/C=N/Nc1ccnc2cc(Cl)ccc12	n	x	60	n	n
COc1ccccc1/C=C(/CC(=O)NCc1ccc2c(c1)OCO2)c1nc2ccccc2s1	n	n	54.6	n	n
N=c1c2c(n(Cc3ccccc3)c3c1CCC3)CCC2	n	n	n	n	n
CCC(=O)Nc1ccc(C(=O)CSc2nnc(-c3ccc(NS(=O)(=O)CC)cc3)o2)cc1OC	n	n	n	17	n
COc1cccc(NC(=O)Nc2ccc(C)c(Cl)c2)c1	n	n	60.7	n	n
Cc1ccc(SCCNC(=S)Nc2ccc(C)cc2C)cc1	n	n	58	n	n
Cc1ccc(S(=O)(=O)CC(=O)c2ccccc2)cc1	n	n	n	n	-79
Cc1cc(OCCCCCn2ccnc2)cc(C)c1Cl	n	n	n	n	n
COc1cccc(CN2CC(C(=O)NC3CCC(O)CC3)CCC2=O)c1 (stereo unspecified)	n	n	n	n	n
SMILES	p-CIP stab down	UBC13 inh	T cruzi inh	PP1 inh	AI-2 QS modul
CCCN1CCN(CCCNC(=S)Nc2ccc3nc(N4CCN(CC)CC4)cc(C)c3c2)CC1	80.5	n	n	n	n
O=C(COC(=O)c1cccc(OC(F)F)c1)NC1CCCC1	n	n	n	n	n
CN(C)CCCn1c(SCC(=O)N2c3ccccc3Sc3ccccc32)nc2ccccc2c1=O	n	x	58.0	n	n
Cc1cccc(N2CCN(C(=O)c3ccc4c(c3)c(C)c(C)n4C)CC2C)c1 (stereo unspecified)	n	n	n	n	n
O=C(O)CSCC(=O)Nc1ccc(Cl)cc1C(F)(F)F	n	n	n	n	n
Cc1ccc(-c2cc(C(F)F)n3ncc(C(=O)N4CCN(c5ccccn5)CC4)c3n2)cc1	n	n	60.1	n	n
N#CCC(=O)N1CCN(Cc2ccc3c(c2)OCO3)CC1	x	n	n	n	n
Cc1cc(C)c2nc(NNC(=O)c3ccc(S(=O)(=O)N4CC(C)CC(C)C4)cc3)sc2c1 (stereo unspecified)	n	n	61.8	16.2	n
C/C(=N\N1C(=O)c2ccccc2NC1c1ccccc1)c1ccccc1O (stereo unspecified)	n	n	66	n	n
CCN1C(=O)/C(=C\c2nc3ccccc3c(=O)n2-c2ccccc2)c2ccccc21	n	n	n	n	n
C=CCc1cc(Cl)ccc1OCCCn1ccnc1	n	n	57	n	n
CCC(C)NCCOCCOc1cc(C)c(Cl)c(C)c1 (stereo unspecified)	n	n	u	n	n
CCn1c(=O)c(-c2cc(=O)[nH][nH]2)c(O)c2ccccc21	n	n	n	n	n
CC(=O)O/N=C/c1c(N2CCOCC2)n(C)c2ccccc12	n	n	61	n	n
Cc1ccsc1/C=N/NC(=O)Cc1ccc(Cl)cc1	n	n	n	n	n
COc1ccc(-c2cc(C(F)F)n3ncc(C(=O)N4CCCCC4)c3n2)cc1	n	n	89.3	n	n
CC1(C)CC2CC(C)(CN2C(=O)c2ccc([N+](=O)[O-])cc2[N+](=O)[O-])C1 (stereo unspecified)	n	n	97	n	n
CCCCc1ccc(NC(=O)CSCc2cc(=O)[nH][nH]2)cc1	n	n	n	16	n
Cn1cccc1/C=C1\SC(=S)N(Nc2ccccc2)C1=O	n	n	64.1	n	n
COc1ccc(OC)c2nc3c(cc12)CCC3	n	n	n	n	n
COc1ccc(NC(=O)Cn2nnc(-c3ccccc3N)n2)cc1OC	n	n	n	n	n
CCOC(=O)/C(=N\Nc1ccccc1Cl)N1CCN(c2ccccc2OC)CC1	n	n	67	n	n
COc1ccc(-c2csc3ncnc(N4CCN(S(=O)(=O)c5ccc(C)c(C)c5)CC4)c23)cc1	x	n	55	n	n
COc1cc2c(C(=O)N3CCN(C)CC3)c(C)n(-c3ccccc3)c2cc1Br	n	n	n	n	n
Cc1cc(C)c(S(=O)(=O)N2CCN(C(=O)CN3C(=O)NC4(CCCC4)C3=O)CC2)c(C)c1	n	n	n	n	n
Cc1ccc2[nH]c(C(=O)N3CCN(c4cccc(Cl)c4)CC3)cc2c1	n	n	n	n	n
CC(C)(C)C1CCC(=NNc2nc3ccccc3[nH]2)CC1 (stereo unspecified)	n	n	n	n	n
COC(=O)c1ccc(S(=O)(=O)NNC(=O)c2ccc(S(=O)(=O)N3CCCCC3)cc2)cc1	n	n	n	n	n
